According to ChEMBL document CHEMBL4350999, “Enhanced tumor retention of NTSR1-targeted agents by employing a hydrophilic cysteine cathepsin inhibitor” (Eur J Med Chem, 2019):
Active and inactive are the calls of the source. The rule behind the calls is not given here.

Key:
[1] = Drug localization in endolysosomal compartment of human HT-29 cells assessed as decrease in co-localization efficiency at 5 uM incubated for 2 hrs and measured over 24 hrs using natEu labelled compound by lysotracker green staining based confocal microscopic analysis relative to control; type: ADME, subcellular; settings: ht-29, 5 µM
In short: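 HT-29 cells (1.25 × 10^5/well) loaded with natEu conjugate (5 μM), washed, then chased in fresh medium up to 24 h. Lysotracker Green (100 nM) applied 2 h before each read; cells fixed and imaged confocally at 405/488 nm. Per-cell mean fluorescence and Lysotracker co-localization quantified.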

[2] = Ratio of drug uptake in SCID mouse xenograted with human HT-29 cells assessed as tumour retention to drug uptake in kidney of SCID mouse xenografted with human HT-29 cells cotreated with D-lysine at 40 mg/kg measured after 24 hrs using 177Lu labelled compound; type: ADME, organism-based, Tumor/Kidney; settings: in vivo
In short: (§1)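 HT-29 s.c. xenografts in female SCID mice. 177Lu conjugate given i.v. by tail vein at 10 μCi (0.37 MBq)/mouse, co-injected with D-lysine 40 mg/kg. Tissues were taken at 24 h, weighed and gamma counted. Uptake expressed as %ID/g (n = 5, mean ± SD); tumor-to-tissue ratios derived from these values.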

[3] = Drug retention in kidney lysates of mouse xenografted with human HT-29 cells assessed as macromolecule associated radioactivity at 29.6 MBq co-treated with D-lysine measured after 72 hrs using 177Lu labelled compound by gamma conter analysis relative to control; type: ADME, tissue-based; settings: in vivo
[4] = Ratio of drug uptake in SCID mouse xenograted with human HT-29 cells assessed as tumour retention to drug uptake in pancreas of SCID mouse xenografted with human HT-29 cells cotreated with D-lysine at 40 mg/kg measured after 24 hrs using 177Lu labelled compound; type: ADME, organism-based, Tumor/Pancreas; settings: in vivo
[5] = Drug uptake in spleen of SCID mouse xenografted with human HT-29 cells using 177Lu labelled compound at 0.37 MBq/mouse, iv co-treated with D-lysine at 40 mg/kg measured at 24 hrs by gamma counter analysis; type: ADME, organism-based; settings: in vivo; in short: as §1
[6] = Drug uptake in pancreas of SCID mouse xenografted with human HT-29 cells pretreated for 1 hr with colchicine at 1 mg/kg, ip followed by 177Lu labelled compound at 0.37 MBq/mouse, iv measured at 24 hrs by gamma counter analysis; type: ADME, organism-based; settings: in vivo
In short: (§2)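 HT-29 flank xenografts in female SCID mice (5 × 10^6 cells in Matrigel, about 80 mm3). Colchicine 1 mg/kg was given i.p. before a tail-vein injection of 10 μCi (0.37 MBq) of purified 177Lu-conjugate. Tissues were taken at 24 h, weighed and gamma-counted as %ID/g; mean ± SD, n = 5.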

[7] = Drug uptake in small intestine of SCID mouse xenografted with human HT-29 cells using 177Lu labelled compound at 0.37 MBq/mouse, iv co-treated with D-lysine at 40 mg/kg measured at 24 hrs by gamma counter analysis; type: ADME, organism-based; settings: in vivo
[8] = Ratio of drug uptake in SCID mouse xenograted with human HT-29 cells assessed as tumour retention to drug uptake in lung of SCID mouse xenografted with human HT-29 cells cotreated with D-lysine at 40 mg/kg measured after 24 hrs using 177Lu labelled compound; type: ADME, organism-based, Tumor/Lung; settings: in vivo
Procathepsin L = Procathepsin L (Homo sapiens, UniProt P07711); test: Binding affinity to cathepsin L in human HT-29 cells assessed as intracellular adduct formation at 0.74 MBq incubated for 4 hrs in presence of E-64 using 177Lu labelled compound by SDS-PAGE analysis; type: cell-based; parameters: dose or concentration left out as unconfirmed
Procathepsin L, sequence (P07711 114-333 limits assumed): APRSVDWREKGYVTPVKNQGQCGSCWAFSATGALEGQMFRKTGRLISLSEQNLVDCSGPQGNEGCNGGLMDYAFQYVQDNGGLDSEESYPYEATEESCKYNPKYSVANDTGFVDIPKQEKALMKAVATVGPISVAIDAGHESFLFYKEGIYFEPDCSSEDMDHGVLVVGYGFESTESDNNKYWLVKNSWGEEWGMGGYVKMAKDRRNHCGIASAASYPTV
In short: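 HT-29 cells (1 × 10^6/well) incubated 4 h at 37 °C with 177Lu conjugate (20 μCi, 0.74 MBq) in 1 mL medium, with or without E-64 (10 μM) or NTSR1 peptide N1 (20 μM). Cells washed and refed; at set times cells pooled, RIPA-lysed with protease inhibitor. Lysates heated 85 °C 2 min, run on 16% tris-glycine SDS-PAGE, and phosphor autoradiography taken after 72 h exposure.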

[9] = Ratio of drug uptake in SCID mouse xenograted with human HT-29 cells assessed as tumour retention to drug uptake in spleen of SCID mouse xenografted with human HT-29 cells cotreated with D-lysine at 40 mg/kg measured after 24 hrs using 177Lu labelled compound; type: ADME, organism-based, Tumor/Spleen; settings: in vivo
[10] = Ratio of drug uptake in SCID mouse xenograted with human HT-29 cells assessed as tumour retention to drug uptake in small intestine of SCID mouse xenografted with human HT-29 cells cotreated with D-lysine at 40 mg/kg measured after 24 hrs using 177Lu labelled compound; type: ADME, organism-based, Tumor/Small intestine; settings: in vivo
[11] = Ratio of drug uptake in SCID mouse xenograted with human HT-29 cells assessed as tumour retention to drug uptake in muscle of SCID mouse xenografted with human HT-29 cells cotreated with D-lysine at 40 mg/kg measured after 24 hrs using 177Lu labelled compound; type: ADME, organism-based, Tumor/Muscle; settings: in vivo
[12] = Drug uptake in muscle of SCID mouse xenografted with human HT-29 cells pretreated for 1 hr with colchicine at 1 mg/kg, ip followed by 177Lu labelled compound at 0.37 MBq/mouse, iv measured at 24 hrs by gamma counter analysis; type: ADME, organism-based, Muscle tissue; settings: in vivo; in short: as §2
Cathepsin B = Cathepsin B (Homo sapiens, UniProt P07858); test: Binding affinity to human liver cathepsin B assessed as protein-conjugate adduct formation at 0.74 MBq incubated for 30 mins in presence of DOTA-beta-ala-[N-alpha-Me8, Dmt11, Tle12] NT6-13 using 177Lu labelled compound by SDS-PAGE analysis; settings: 0.74 M
In short: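 Purified human liver CatB or CatL (3 nM) in 50 mM sodium acetate/1 mM EDTA pH 5.0 incubated 30 min with 177Lu conjugate (500,000 cpm) in Tris/MgCl2/DTT buffer pH 5.5, alone or with E-64 (10 μM) or N1 (20 μM). Mixtures heated 85 °C 2 min, run on 16% tris-glycine gel at 110 V for 90 min, and read by phosphor autoradiography.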

[13] = Drug retention in tumor lysates of mouse xenografted with human HT-29 cells assessed as macromolecule associated radioactivity at 29.6 MBq co-treated with D-lysine measured after 72 hrs using 177Lu labelled compound by gamma counter analysis relative to control; type: ADME, tissue-based, Neoplasm; settings: in vivo
[14] = Drug uptake in lung of SCID mouse xenografted with human HT-29 cells pretreated for 1 hr with colchicine at 1 mg/kg, ip followed by 177Lu labelled compound at 0.37 MBq/mouse, iv measured at 24 hrs by gamma counter analysis; type: ADME, organism-based; settings: in vivo; in short: as §2
[15] = Drug uptake in heart of SCID mouse xenografted with human HT-29 cells using 177Lu labelled compound at 0.37 MBq/mouse, iv co-treated with D-lysine at 40 mg/kg measured at 24 hrs by gamma counter analysis; type: ADME, organism-based; settings: in vivo
In short: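 Female SCID mice bore s.c. HT-29 xenografts (5 × 10^6 cells in Matrigel, about 80 mm3). D-lysine 40 mg/kg was co-injected i.v. with 10 μCi (0.37 MBq) of purified 177Lu-conjugate. Tissues were harvested at 24 h, weighed and gamma-counted, reported as %ID/g; mean ± SD, n = 5.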

[16] = Drug uptake in kidney of SCID mouse xenografted with human HT-29 cells pretreated for 1 hr with colchicine at 1 mg/kg, ip followed by 177Lu labelled compound at 0.37 MBq/mouse, iv measured at 24 hrs by gamma counter analysis; type: ADME, organism-based; settings: in vivo; in short: as §2

Drug uptake [1] | Ratio [2] | Drug uptake [3] | Ratio [4] | Drug uptake [5] | Drug uptake [6] | Drug uptake [7] | Ratio [8] | Activity (Procathepsin L) | Ratio [9] | Ratio [10] | Ratio [11] | Drug uptake [12] | Activity (Cathepsin B) | Drug uptake [13] | Drug uptake [14] | Drug uptake [15] | Drug uptake [16] | SMILES
20% | – | – | – | – | – | – | – | – | – | – | – | – | – | – | – | – | – | Cc1cc(O)cc(C)c1C[C@H](NC(=O)[C@@H]1CCCN1C(=O)[C@H](CCCNC(=N)N)NC(=O)[C@H](CCCNC(=N)N)N(C)C(=O)[C@@H]1CCCN1C(=O)[C@H](CCCCN)NC(=O)[C@@H](CO)NC(=O)[C@@H](CO)NC(=O)[C@@H](CO)NC(=O)[C@H](Cc1cn(CCNC(=O)[C@H](CCCNC(=N)N)NC(=O)[C@H](CC(C)C)NC(=O)CCC(=O)O)nn1)NC(=O)CN1CCN(CC(=O)O)CCN(CC(=O)O)CCN(CC(=O)O)CC1)C(=O)N[C@H](C(=O)N[C@@H](CC(C)C)C(=O)O)C(C)(C)C
– | 0.2 | 80% | 75 | 1.1 % ID/g | 0.7 % ID/g | 1.47 % ID/g | 15 | Active | 8 | 4 | 250 | 0.06 % ID/g | Active | 80% | 3.2 % ID/g | 0.14 % ID/g | 26 % ID/g | Cc1cc(O)cc(C)c1C[C@H](NC(=O)[C@@H]1CCCN1C(=O)[C@H](CCCNC(=N)N)NC(=O)[C@H](CCCNC(=N)N)N(C)C(=O)[C@@H]1CCCN1C(=O)[C@H](CCCCN)NC(=O)[C@@H](CO)NC(=O)[C@@H](CO)NC(=O)[C@@H](CO)NC(=O)[C@H](Cc1cn(CCNC(=O)[C@H](CCCNC(=N)N)NC(=O)[C@H](CC(C)C)NC(=O)C2OC2C(=O)O)nn1)NC(=O)CN1CCN(CC(=O)O)CCN(CC(=O)O)CCN(CC(=O)O)CC1)C(=O)N[C@H](C(=O)N[C@@H](CC(C)C)C(=O)O)C(C)(C)C (stereo partly drawn)
